Assay results from ChEMBL document CHEMBL4699656, “Synthesis and structure-activity relationship of coumarins as potent Mcl-1 inhibitors for cancer treatment” (Bioorg Med Chem, 2021).
pIC50, pKi: −log10 of the molar value.

Key:
[1] = target: Induced myeloid leukemia cell differentiation protein Mcl-1 (Homo sapiens, UniProt Q07820); test: Displacement of FAM-Bid peptide from recombinant N-terminal His6x-tagged human Mcl-1 expressed in Escherichia coli BL21 (DE3) incubated for 30 mins by fluorescence polarization assay
Induced myeloid leukemia cell differentiation protein Mcl-1, sequence (Q07820 whole entry): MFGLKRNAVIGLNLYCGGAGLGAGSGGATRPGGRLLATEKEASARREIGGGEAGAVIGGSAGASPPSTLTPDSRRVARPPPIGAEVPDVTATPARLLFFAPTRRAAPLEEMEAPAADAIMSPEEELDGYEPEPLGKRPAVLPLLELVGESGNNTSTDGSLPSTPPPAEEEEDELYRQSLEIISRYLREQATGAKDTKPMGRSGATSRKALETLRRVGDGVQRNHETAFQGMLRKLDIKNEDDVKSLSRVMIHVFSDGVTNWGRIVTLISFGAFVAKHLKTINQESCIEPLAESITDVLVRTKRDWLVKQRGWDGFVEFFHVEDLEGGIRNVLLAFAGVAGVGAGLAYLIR

A549 = test: Potentiation of taxol-induced cytotoxicity against human A549 cells assessed as fold reduction in taxol IC50 for inhibition of cell viability measured after 48 hrs by SRB assay; format: functional
Method in brief: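 A549 cells in RPMI1640 with 10% FBS at 37°C, 5% CO2. Seeded at 6.5 × 10^3 cells/well and allowed to adhere 24 h. Then exposed 48 h to taxol alone or combined with the Mcl-1 inhibitor (0.0001–100 μM). TCA fixation at 4°C, SRB staining, and Tris-solubilized dye read at 570 nm. Growth inhibition taken relative to control. IC50 reported as mean of triplicates.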

Row | SMILES | pIC50 [1] | pKi [1] | fold change (FC) (A549)
1 | O=c1cc(CO)c2ccc(O)c(O)c2o1 | 4.49 | 5.25 | 
2 | Cc1cc(=O)oc2c(O)c(O)ccc12 [4-METHYLDAPHNETIN] | 4.95 | 5.68 | 
3 | [N-]=[N+]=NCc1cc(=O)oc2cc(O)c(O)cc12 | 4.46 | 5.04 | 
4 | COc1cc2ccc(=O)oc2cc1O [SCOPOLETIN] | 4.65 | 4.87 | 
5 | COc1ccc2c(CO)cc(=O)oc2c1O | 4.48 | 5.15 | 
6 | COc1ccc2c(CCl)cc(=O)oc2c1O | 4.51 | 5.18 | 
7 | CN(C)Cc1c(O)c(O)cc2ccc(=O)oc12 | 4.27 | 4.94 | 
8 | O=c1ccc2c(CN3CCC(O)CC3)c(O)c(O)cc2o1 | 4.83 | 5.56 | 
9 | O=c1ccc2cc(O)ccc2o1 [6-HYDROXYCOUMARIN] | 4.08 | 4.62 | 
10 | Cc1cc(=O)oc2c([N+](=O)[O-])c(O)ccc12 | 4.58 | 4.97 | 
11 | O=c1ccc2ccc(O)c(O)c2o1 [DAPHNETIN] | 4.93 | 5.76 | 
12 | O=c1cc(CCl)c2cc(O)c(O)cc2o1 | 5.24 | 5.98 | 
13 | Cc1cc(=O)oc2c(CN3CCCC3)c(O)c(O)cc12 | 4.95 | 5.60 | 
14 | CN(C)Cc1c(O)c(O)cc2oc(=O)ccc12 | 4.70 | 5.32 | 
15 | O=c1cc(CO)c2cc(O)c(O)cc2o1 | 5.40 | 6.12 | 
16 | Cc1cc(=O)oc2cc(O)c(Cl)cc12 | 4.54 | 5.28 | 
17 | Cc1cc(=O)oc2c(CN(C)C)c(O)c(O)cc12 | 5.13 | 5.84 | 
18 | COc1cc2cc([N+](=O)[O-])c(=O)oc2c([N+](=O)[O-])c1OC | 4.91 | 5.66 | 

Row | SMILES | pIC50 [1] | pKi [1] | fold change (FC) (A549)
19 | O=c1cc(CCl)c2ccc(O)c(O)c2o1 | 4.73 | 5.50 | 
20 | O=c1cc(C(F)(F)F)c2cc(O)c(O)cc2o1 | 5.92 | 6.68 | >10
21 | Cc1cc(=O)oc2cc(O)ccc12 [HYMECROMONE] | 3.98 | 4.65 | 
22 | O=c1ccc2cc(O)c(O)cc2o1 [ESCULETIN] | 5.06 | 5.83 | 
23 | COc1cc2ccc(=O)oc2c(O)c1O [FRAXETIN] | 4.49 | 5.26 | 
24 | COc1ccc2c(C)cc(=O)oc2c1O | 4.77 | 5.62 | 
25 | Cc1cc(=O)oc2c(CN3CCC(O)CC3)c(O)c(O)cc12 | 4.23 | 4.67 | 
26 | COc1cc2oc(=O)ccc2cc1O [ISOSCOPOLETIN] | 4.29 | 4.80 | 
27 | COc1ccc2ccc(=O)oc2c1O | 4.77 | 5.15 | 
28 | O=c1ccc2ccc(O)cc2o1 [UMBELLIFERONE] | 4.68 | 5.42 | 
29 | O=c1ccc2cc(O)c(O)c(CN3CCC(O)CC3)c2o1 | 4.66 | 5.32 | 
30 | COc1cc2ccc(=O)oc2cc1OC [SCOPARONE] | 4.60 | 5.02 | 
31 | O=c1cc(-c2ccccc2)c2cc(O)c(O)cc2o1 | 5.49 | 6.19 | 
32 | O=c1ccc2ccccc2o1 [COUMARIN] | 4.61 | 5.39 | 
33 | O=C(O)Cc1cc(=O)oc2cc(O)c(O)cc12 | 4.47 | 5.03 | 
34 | Cc1cc(=O)oc2cc(O)c(O)cc12 [4-METHYLESCULETIN] | 5.20 | 5.92 | 
35 | CCc1cc2c(C)cc(=O)oc2cc1O | 4.51 | 5.26 | 
